According to publication PMC12322058 (Scientific Reports, 2025):

Legend:
SH-SY5Y cells = assay: MTT colorimetric cytotoxicity assay; format: cell-based; details: Homo sapiens, 24 h
Outline: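 SH-SY5Y cells were grown in DMEM with 10% FBS at 0.1 × 10^5 cells/well for 24 h at 37 °C ([…]/5% CO2) to half-confluence. After a PBS wash and 1 h in serum-free medium, cells received free or nanoparticle test compound (0.05–100 µM) or serum-free medium for 24 h. MTT (1 mg/mL) was added for 4 h; formazan was dissolved in DMSO and read at 540 nm. Viability is expressed as % of control.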

[1] = Tissue distribution after IV administration; format: in vivo, Sprague-Dawley male rats; details: for AUC0 − t: 5 mg/kg IV, rats; for Cmax: male, Sprague-Dawley, rat, iv, 5 mg/kg
Outline: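 Male Sprague-Dawley rats (8–12 weeks), 27 per group (free drug or one of two nanoparticle formulations), 3 rats at each of nine time points. Single 5 mg/kg IV dose. CO2 euthanasia; tissues excised, saline-rinsed, homogenized 1:4 in PBS pH 7.4, stored at −85 °C. LC-MS/MS against matrix-matched calibration (1.03–1026.00 ng/mL). Noncompartmental AUC0–t and Cmax; Kp as tissue/plasma AUC ratio; means reported.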

[2] = Plasma pharmacokinetics after IV administration; format: in vivo, Sprague-Dawley male rats; details: male, Sprague-Dawley, rat, 5 mg/kg
Outline: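 Male Sprague-Dawley rats (8–12 weeks) received 5 mg/kg IV. Blood was taken retro-orbitally under isoflurane into K2EDTA at 0.08–24 h (nine points, 3 rats each), and plasma was stored at -85 °C. LC-MS/MS quantification used a 1.03–1026.00 ng/mL calibration with 1/x2 weighting. Noncompartmental analysis on means: AUC by mixed log-linear method, CL = Dose/AUCinf, Vss = CL×MRT.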

- AUC0 − t ([1]; brain posterior region): 757.5 ng·h/g
- AUC0 − t ([1]; cerebellum): 402.5 ng·h/g
- AUC0 − t ([1]; frontal cortex): 383.8 ng·h/g
- Cmax ([1]; cerebellum): 120 ng/g
- Cmax ([1]; frontal cortex): 129 ng/g
- Cmax ([1]; kidney): 485 ng/g
- Cmax ([1]; liver): 2440 ng/g
- Cmax ([1]; lungs): 12700 ng/g
- Cmax ([1]; posterior brain region): 162 ng/g
- AUC(0-inf) [2]: 1920 ng·h/mL
- clearance ([2]; CL, 5 mg/kg IV, rats): 21.8 mL/min/kg
Structure (SMILES): CC(=O)c1c(C)c2cnc(Nc3ccc(N4CCNCC4)cn3)nc2n(C2CCCC2)c1=O [Palbo, Palbociclib]
- IC50 (SH-SY5Y cells): 0.86 µM
